Diaph act CS – diaphorase activation or chemical reduction counter-screen. Diaphorase/resazurin coupled assay, resorufin fluorescence, 16 min; stronger effect = higher value; 1 = vehicle wells, 0 = NADH-free wells. activation factor at 20 µM. 0.005% of 190,000 active. AID 1229;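 active = diaphorase activity raised at least twofold by the compound at 20 µM; inactive = activation factor below 2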
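Assay system: Purified diaphorase enzyme from Clostridium kluyveri | Amount: Enzyme 0.07 U/mL final | Dosing: Compound 20 µM once, DMSO 1% | Timing: 16 min reaction at room temperature | Detection: Fluorescence, excitation 544 nm and emission 590 nm | Evaluation: Higher resorufin formation from activation or reduction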
Redox H2O2 prof – compounds producing H2O2 with reducing agent – biochemical, NIH compound library profiling, artefact control for MLSCN library redox annotation, primary screen; DTT-dependent redox cycling H2O2, phenol red/HRP absorbance; 100% = 100 µM peroxide control, 0% = buffer; activation, % at 10 µM; 0.03% of 200,000 active;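 active = activation of at least 50% relative to the plate's high and low controls in the primary single-dose screen; inactive = activation below 50%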;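 also: compound incubated with DTT at 0.8 mM final as the reducing agent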
G6PDH CS – counter-screen for G6PDH assay hits: L. mesenteroides G6PDH inhibition. inhibition, % at 5 µM. Purified L. mesenteroides G6PDH, diaphorase/resazurin coupled fluorescence, 45 min. 0.12% of 200,000 active
Diaph inh CS – diaphorase inhibition or chemical oxidation counter-screen; diaphorase resazurin-to-resorufin fluorescence, NADH, 16 min; bacterial (C. kluyveri) enzyme, not human; inhibition, % at 20 µM; 0.69% of 190,000 active;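 active = primary screen inhibition at 20 µM above a set limit, cut at about 50% in these data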;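 also: plate controls were DMSO with full reaction for no effect and wells lacking NADH for full effect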
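material = Clostridium kluyveri diaphorase enzyme | amount = 0.14 U/mL diaphorase, enzyme working solution | schedule = incubation 16 min, room temperature | detection = fluorescence of resorufin formed from resazurin, Ex 544/Em 590 nm | benchmarks = positive control minus NADH, DMSO neutral control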
PfGluPho inh – PfG6PD (Plasmodium falciparum) enzyme inhibition; PfGluPho enzyme, NADPH resazurin-diaphorase fluorescence; inhibition, % at 20 µM; 0.78% of 350,000 active;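 active = inhibition reaching at least a set limit at 20 µM in the primary screen, cut at about 59% in these data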;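 also: 0% = DMSO wells with substrate and 100% = DMSO wells lacking glucose-6-phosphate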
Lmaj promast – reduces viability of Leishmania major promastigotes; resazurin fluorescence viability; inhibition, % at 10 µM; 9% of 200,000 active; AID 1063;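 also: promastigotes grown with compound for 44 hours at 28 °C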
Lmaj promast 1uM – blocks Leishmania major promastigote growth at 1 uM, repeat screen | shares compounds with Lmaj promast | L. major promastigote growth, resazurin fluorescence, 48 h | inhibition, % at 1 µM | 13% of 1,100 active | AID 1258;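 active = inhibition above about 50% in both repeat tests, limit read from the data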
PfG6PD confirm – PfG6PD inhibition, single-dose confirmed. recombinant PfGluPho, NADPH-diaphorase-resazurin fluorescence. 34% of 2,400 active. inhibition, % at 20 µM. shares compounds with PfGluPho inh;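 active = inhibition of at least 50% at 20 µM in any single replicate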;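 also: 0% = DMSO with substrate and 100% = DMSO lacking glucose-6-phosphate substrate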
Diaphorase 10uM – counter-screen for P. falciparum G6PD inhibitors: diaphorase inhibitors, oxidizers; inhibition, % at 20 µM; 39% of 820 active; diaphorase-coupled resazurin reduction, fluorescence, NADPH 10 uM; shares compounds with PfGluPho inh;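 active = average inhibition reaching 50% or more with the compound at 20 µM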;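 also: resorufin red fluorescence formed as diaphorase reduces resazurin using NADPH; 0% = DMSO with enzyme and 100% = DMSO without enzyme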
Diaphorase 30uM – inhibits diaphorase or oxidizes, flagging false PfG6PD hits. shares compounds with PfGluPho inh. Diaphorase/resazurin coupled assay, resorufin fluorescence, 30 uM NADPH. 29% of 820 active. AID 504863. inhibition, % at 20 µM;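 active = inhibition averaging 50% or more, tested at 20 µM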;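 also: 0% = DMSO with enzyme and 100% = DMSO wells lacking diaphorase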
Active calls of the source: *. Shown is part of a subset that was picked to be rich in hits. Rule as the data show it, unless noted: active = inhibition above about 50%; inactive = the rest.

Results for CC(=O)Nc1ccc(CC(=O)N2CCN(Cc3ccccc3)CC2)cc1 ?
PfGluPho inh: -6

How did CN1CCc2cc(O)cc3c2[C@H]1Cc1ccc(O)c(O)c1-3 do in these assays?
PfGluPho inh: 86*; PfG6PD confirm: 83*; Diaphorase 10uM: 25; Diaphorase 30uM: 6

What do the screens show for `CNC(=O)Oc1ccc(-c2cn3cc(Cl)ccc3n2)cc1`?
Diaph act CS: 0.8; Redox H2O2 prof: 0; G6PDH CS: 1; Diaph inh CS: 18; PfGluPho inh: 68*; Lmaj promast: 23; PfG6PD confirm: 47

Results for COCCNC(=O)c1c(N)n(Cc2ccco2)c2nc3ccccc3nc12 ?
Diaph act CS: 0.7; Redox H2O2 prof: 2; G6PDH CS: 6; Diaph inh CS: 32; PfGluPho inh: 60*; Lmaj promast: 55*; PfG6PD confirm: -2

How did CC(=O)n1cc(C=C2C(=O)NC(=O)NC2=O)c2ccccc21 do in these assays?
PfGluPho inh: 66*; PfG6PD confirm: -20

How did CNS(=O)(=O)c1ccc(-c2ccc(C=C3C(=O)NC(=O)NC3=O)o2)cc1 do in these assays?
PfGluPho inh: 81*; PfG6PD confirm: 55*; Diaphorase 10uM: -12; Diaphorase 30uM: -16

How did COc1cc(OC)c(C=O)c(OC(=O)N(C)C)c1 do in these assays?
Diaph act CS: 1; Redox H2O2 prof: 0; G6PDH CS: 0; Diaph inh CS: 0; PfGluPho inh: -15; Lmaj promast: -4

How did CC(C)Nc1ccc(Nc2ccccc2)cc1 do in these assays?
PfGluPho inh: 106*; PfG6PD confirm: 52*; Diaphorase 10uM: -1; Diaphorase 30uM: 8

Results for CC(C)CCNC(=O)c1c(N)n(CC2CCCO2)c2nc3ccccc3nc12 (centres undefined) ?
Diaph act CS: 0.7; Redox H2O2 prof: 0; G6PDH CS: 22; Diaph inh CS: 28; PfGluPho inh: 33; Lmaj promast: 11

How did NC(Cc1ccc(O)cc1)C(=O)NN=Cc1ccc(N(CCCl)CCCl)cc1 (centres undefined) do in these assays?
PfGluPho inh: 18

How did O=C1NC(=O)C(=Cc2ccc(-c3ccccc3[N+](=O)[O-])o2)C(=O)N1 do in these assays?
PfGluPho inh: 88*; PfG6PD confirm: 76*; Diaphorase 10uM: 16; Diaphorase 30uM: 5

How did COP(=O)(C#Cc1ccccc1)C(O)c1ccc(Br)cc1 (centres undefined) do in these assays?
PfGluPho inh: 0

What do the screens show for `CC(C)=CCOc1c2occc2cc2ccc(=O)oc12`?
Diaph act CS: 0.7; Redox H2O2 prof: 0; G6PDH CS: 18; Diaph inh CS: 26; PfGluPho inh: 68*; Lmaj promast: 1; PfG6PD confirm: 45

Results for O=C1C=C(N2CC2)c2ccccc2C1=O ?
PfGluPho inh: 100*; PfG6PD confirm: 72*; Diaphorase 10uM: 54*; Diaphorase 30uM: 63*

Results for S=P(NCCNP(=S)(N1CC1)N1CC1)(N1CC1)N1CC1 ?
PfGluPho inh: -14

What do the screens show for `O=C1NC(=O)C(=Cc2csc3ccccc23)C(=O)N1`?
PfGluPho inh: 65*; PfG6PD confirm: 31

Results for CCC1C(c2cc(OC)c(OC)c(OC)c2)c2cc3c(cc2OC1N1CCCC1)OCO3 (centres undefined) ?
PfGluPho inh: -6

How did O=C1NC(=S)NC(=O)C1=Cc1ccc(Br)s1 do in these assays?
PfGluPho inh: 65*; PfG6PD confirm: 84*; Diaphorase 10uM: -24; Diaphorase 30uM: -16

What do the screens show for `CN1C(C(=O)N2CCC3(CC2)OCCO3)=CC(c2ccc(F)cc2)=NS1(=O)=O`?
PfGluPho inh: 12

How did O=C1NC(=O)C(=Cc2ccc(-c3cc(Cl)ccc3[N+](=O)[O-])o2)C(=O)N1 do in these assays?
Diaph act CS: 0.7; Redox H2O2 prof: 0; G6PDH CS: -4; Diaph inh CS: 27; PfGluPho inh: 69*; Lmaj promast: 64*; PfG6PD confirm: 25

Results for O=C(Nc1ccc(F)cc1)N1Cc2ccccc2-n2nncc2C1 ?
PfGluPho inh: 0

Results for COc1ccc(C(SCC(NC(=O)OCc2ccccc2)C(=O)O)c2ccc(OC)cc2)cc1 (centres undefined) ?
PfGluPho inh: -42

Results for CCCN1CCc2cc(O)cc3c2[C@H]1Cc1ccc(O)c(O)c1-3 ?
PfGluPho inh: 86*; PfG6PD confirm: 77*; Diaphorase 10uM: 19; Diaphorase 30uM: 30

Results for COc1ccc(C(=O)OC2C[C@H]3CC[C@H](C2)N3C)cc1OC (some centres undefined) ?
PfGluPho inh: -10

How did O=C(NC1(C(F)(F)F)Oc2ccccc2O1)N1CCC2(CC1)OCCO2 do in these assays?
Diaph act CS: 0.6; Redox H2O2 prof: 0; G6PDH CS: 24; Diaph inh CS: 41; PfGluPho inh: 33; Lmaj promast: -1

How did CCc1ccc(/C=C(/C#N)C(N)=S)cc1 do in these assays?
Diaph act CS: 0.8; Redox H2O2 prof: 0; G6PDH CS: 2; Diaph inh CS: 18; PfGluPho inh: 32; Lmaj promast: 50*; Lmaj promast 1uM: -19

What do the screens show for `O=c1[nH]sc2cc(F)ccc12`?
Diaph act CS: 1; Redox H2O2 prof: 0; G6PDH CS: 12; Diaph inh CS: -2; PfGluPho inh: 63*; Lmaj promast: 78*; PfG6PD confirm: 53*; Diaphorase 10uM: -5; Diaphorase 30uM: -9

How did Fc1ccccc1CNC1CN2CCC1CC2 (centres undefined) do in these assays?
Diaph act CS: 0.9; Redox H2O2 prof: -1; G6PDH CS: 10; Diaph inh CS: 13; PfGluPho inh: 6; Lmaj promast: -6

Results for NS(=O)(=O)c1ccc(-c2ccc(C=C3C(=O)NC(=O)NC3=O)o2)cc1 ?
PfGluPho inh: 78*; PfG6PD confirm: 80*; Diaphorase 10uM: 7; Diaphorase 30uM: 3

Results for Cn1cccc1/C=C1/C(=O)NC(=S)N(Cc2ccc(F)cc2)C1=O ?
PfGluPho inh: 31
